Source: PubChem BioAssay (several laboratories)
PHOSPHO1 inh – PHOSPHO1 (human) inhibition | 1.1% of 290,000 active | Q8TCT1 | recombinant PHOSPHO1, absorbance phosphatase assay | inhibition, % at 13.3 µM | AID 1565; in the data active means inhibition above about 60%
RGS4 act – potentiators or activators of RGS4. AID 463111. HEK293 M3R/inducible RGS4, carbachol calcium flux Fluo4; active compounds read low. B-score at 10 µM. 0.92% of 310,000 active;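 active means B-score of the integrated calcium signal more than 4 SD below the library mean, with starting fluorescence not abnormally high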;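 further: negative B-score means reduced calcium response which marks RGS4 activation or potentiation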
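Material: Inducible-RGS4 HEK293 cells carrying M3 receptor; also added: carbachol at ECmax as muscarinic agonist stimulus; incubation: compound preincubation 20 min at room temperature before agonist; signal: Fluo4-AM (2 µM) calcium-flux fluorescence, kinetic read; measure: integrated calcium ratio converted to B score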
MrgX1 antag – blocks BAM8-22 activation of human MrgX1 receptor | Q96LB2 | MRGX1-HEK293 calcium flux, Fluo-4, BAM8-22 antagonism; active compounds read low | B-score at 10 µM | 1.3% of 310,000 active;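 active means calcium-response B-score plate-corrected more than 3 library SD below zero, starting fluorescence within 5 deviations, no agonist response on first addition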;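 further: peak minus trough fluorescence over baseline after final BAM8-22 challenge near maximal dose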
Target sequence (Q96LB2 whole entry, looked up): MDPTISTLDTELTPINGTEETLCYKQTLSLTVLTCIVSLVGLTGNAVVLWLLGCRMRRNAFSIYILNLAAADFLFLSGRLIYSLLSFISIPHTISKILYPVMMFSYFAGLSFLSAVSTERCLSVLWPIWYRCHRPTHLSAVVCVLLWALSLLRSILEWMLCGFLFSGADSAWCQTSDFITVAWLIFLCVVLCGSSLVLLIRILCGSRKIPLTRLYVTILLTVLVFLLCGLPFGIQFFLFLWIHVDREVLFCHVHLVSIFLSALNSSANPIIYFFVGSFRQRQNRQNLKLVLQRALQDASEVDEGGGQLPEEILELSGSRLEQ
MrgX1 agonist – human MrgX1 receptor agonism, primary screen; Q96LB2; MrgX1-HEK293 cells, Fluo-4 calcium fluorescence, agonist mode; active compounds read high; B-score at 10 µM; 0.44% of 310,000 active;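 active means calcium response B-score plate-corrected fluorescence ratio at least 3 library SD, with starting fluorescence B-score inside 5 SD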
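Material: MrgX1-expressing HEK293 cells; input: 15,000 cells per well; doses: test compound given as first of three sequential additions; schedule: overnight plating before 1 h dye loading; technique: Fluo-4 NW calcium-flux fluorescence, kinetic read; evaluation: baseline-normalised fluorescence change ratio, B-scored; control set: plate-wise positive and negative controls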
RGS4 block – inhibitors of human RGS4. HEK293 M3R/RGS4 inducible, Fluo-4 calcium flux; active compounds read high; triggered by carbachol at its EC20. B-score at 10 µM. 0.45% of 310,000 active;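 active means B-score, a plate-corrected calcium signal, over three deviations above library mean, with baseline fluorescence within five deviations of library mean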;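 further: RGS4 expression induced by doxycycline in cells with stable M3 receptor; B-score is computed from the integrated fluorescence ratio over baseline after carbachol; higher B-score means a larger calcium signal and so more RGS4 inhibition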
Target sequence (P49798 whole entry, looked up): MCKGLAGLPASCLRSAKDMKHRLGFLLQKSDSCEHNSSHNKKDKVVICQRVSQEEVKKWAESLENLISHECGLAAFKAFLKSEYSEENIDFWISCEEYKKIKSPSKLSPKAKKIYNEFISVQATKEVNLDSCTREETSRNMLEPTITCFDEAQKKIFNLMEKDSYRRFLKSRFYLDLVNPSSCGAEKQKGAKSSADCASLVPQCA
MrgX1 allo act – allosterically activates human MrgX1 receptor signaling; Q96LB2; MrgX1-HEK293, Fluo-4 calcium flux, FDSS; active compounds read high; B-score at 10 µM; 0.63% of 310,000 active;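 active means plate-corrected calcium response at least 3 library SD above typical, normal starting fluorescence, not activating the receptor alone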;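 further: compound read alongside a low EC10 to EC30 dose of BAM8-22 agonist; peak minus trough fluorescence over baseline measured at the second addition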
Active calls of the source: *; i = inactive; x = no result shown. Most compounds without a hit are left out; they make up all but 4.5% or so of the library.

SMILES	PHOSPHO1 inh	RGS4 act	MrgX1 antag	MrgX1 agonist	RGS4 block	MrgX1 allo act
CCCn1nc(C(=O)Nc2nc3ccccc3[nH]2)c2ccccc2c1=O	-15	i	i	i	i	i
CCOC(=O)SC1=N/C(=C\c2ccc(N(C)C)cc2)C(=O)S1	7	i	i	i	i	7.8*
O=C(CCC(=O)OCC(=O)c1cccc([N+](=O)[O-])c1)Nc1ccccc1Cl	11	i	-7*	i	i	i
Cn1nc(C(=O)NCCOc2ccccc2)c2ccccc2c1=O	0	i	i	i	i	10*
CC(C(=O)Nc1ccccc1C(=O)O)n1c(C(F)(F)F)nc2ccccc21 (stereo not drawn)	20	i	i	i	i	i
Cc1cccc(CSc2nnc(-c3ccccn3)n2N)c1	63*	i	i	i	i	i
O=C1C(Cc2c[nH]c3ccccc23)NC(=S)N1C1CCCCC1 (stereo not drawn)	16	i	i	i	i	i
C=CCNC(=S)NNC(=O)c1ccc([N+](=O)[O-])cc1	-10	i	-7.9*	i	i	i
CN(C)/N=C/C=C1\CCC/C(=C/c2cccs2)C1=O	-4	i	i	i	i	9.4*
Cc1cccc(/C(N)=N/OC(=O)Cc2ccccc2)c1	-11	i	i	i	i	i
CCN(CC(=O)NCc1cccs1)C(=O)C1CC(=O)N(c2ccc(OC)cc2OC)C1 (stereo not drawn)	x	i	-4.8*	i	i	i
Cc1ccc(C2c3c(-c4ccccc4O)n[nH]c3C(=O)N2Cc2ccncc2)cc1 (stereo not drawn)	-17	i	i	i	i	i
CCN(c1cccc(C)c1)c1nc2ccsc2c(=O)s1	11	i	i	i	i	i
O=C(Nc1cccc(F)c1)/C(=C\c1cccnc1)NC(=O)c1cccs1	41	i	-5.5*	i	i	i
OCC1C2c3ccccc3C(c3ccccc32)C1CO (stereo not drawn)	-1	i	i	i	i	i
CCOc1ccc(NC(=O)NNC(=O)COc2ccc3ccccc3c2)cc1	14	i	-6.7*	i	i	i
Cc1cc(OCC(=O)Nc2cccnc2)c2c(C)cc(=O)oc2c1	38	i	i	i	i	i
Cc1cc2ccccc2n1CCNC(=O)C1CCCC1	42	i	i	i	i	i
Cc1ccc(OCC(=O)NCc2n[nH]c(=O)c3ccccc23)cc1	x	i	i	i	i	i
CCOc1ccc(NC(=O)CC2C(=O)N(c3ccc(OC)c(Cl)c3)C(=S)N2C2CC2)cc1 (stereo not drawn)	3	i	i	i	i	i
C=CCN1C(=O)/C(=C\C=C2\N(C)c3ccccc3C2(C)C)SC1=S	0	i	i	31*	i	i
O=C(COC(=O)C1CC2CCCC(C1)C2=O)NNC(=O)c1ccccc1F (stereo not drawn)	x	i	i	i	i	i
Cc1cc(C(=O)CSc2nnc(Nc3ccccc3)s2)c(C)n1CC1CCCO1 (stereo not drawn)	90*	i	i	i	i	i
O=C(C1CCN(S(=O)(=O)c2cccc3cccnc23)CC1)N1CCCCC1	45	i	i	i	i	i
O=C(NCc1ccccc1F)C1CCCN(S(=O)(=O)N2CCOCC2)C1 (stereo not drawn)	30	i	i	i	i	i
SMILES	PHOSPHO1 inh	RGS4 act	MrgX1 antag	MrgX1 agonist	RGS4 block	MrgX1 allo act
CCC[C@H]1COCCS(=O)(=O)N1Cc1ccccc1F	-13	i	i	i	i	i
Cc1cc2cc(C(c3nnnn3C3CCCC3)N(Cc3cccnc3)Cc3ccco3)c(=O)[nH]c2cc1C (stereo not drawn)	83*	i	i	i	i	i
C=CCNc1nc(-c2ccc(OC)cc2OC)cs1	61*	i	i	i	i	i
O=C(/C=C/c1ccccc1)Nc1cccc(C(=O)O)c1	28	i	-5.6*	i	i	i
C=CCn1c(NC(=O)c2ccc(C)cc2)c(C#N)sc1=N	96*	x	i	i	x	i
COC(=O)Nc1ccc([N+](=O)[O-])cc1OC	1	i	-7.4*	i	i	i
CNC(=O)c1c(O)c2cccc3c2n(c1=O)CCC3	-2	i	i	i	i	i
O=C1OC[C@H](Cc2ccc3c(c2)OCO3)/C1=C\c1ccc2c(c1)OCO2	x	i	-4.6*	i	i	i
COc1ccc(NC(=O)COc2nc3ccccc3nc2N2CCOCC2)c(OC)c1	15	i	i	i	i	i
CS(=O)(=O)c1[nH]nc(-c2cccc(Cl)c2)c1C#N	27	i	i	i	i	i
CC1(C)CC(=O)C(C#N)=C(NCCCO)C1	-8	i	i	i	i	i
Cc1ccc(C(=O)NC2(O)C(=O)c3ccccc3C2=O)cc1C	38	i	i	i	i	i
c1ccc(-c2ccccc2OCCCCN2CCCCCC2)cc1	32	-7*	i	i	i	i
O=[N+]([O-])c1cnc(Sc2ccncn2)s1	-19	-9.8*	i	i	i	i
Cc1ccc(CNC(=O)CN2C(=O)CSc3ccc(S(=O)(=O)N4CCC(C)CC4)cc32)cc1	24	i	i	i	i	i
CCn1c(-c2cc(-c3ccc(OC(C)C)cc3)nc3ccccc23)n[nH]c1=S	97*	i	i	i	i	i
CC(=O)Nc1ccc(S(=O)(=O)N2C(C)CCCC2C)cc1 (stereo not drawn)	13	i	i	i	i	i
CN(/N=C/c1cc([N+](=O)[O-])ccc1O)c1ccccc1	11	i	i	i	i	i
C[N+]1(CC(=O)OCCCc2ccccc2)CCCCC1	12	i	i	i	i	i
COC(c1ccccc1)c1nnc(CCC(=O)NC2C3CC4CC(C3)CC2C4)o1 (stereo not drawn)	60*	i	i	i	i	i
O=C(O)c1ccccc1-c1ccccc1C(=O)Nc1ccccc1	45	i	i	i	i	i
